Bioassay records from PubChem BioAssay.
Only some compounds are listed: those with a hit (about 3.8% of all), similar ones and a draw of the others.
SIRT5 block: SIRT5 desuccinylase inhibitors, primary screen, biochemical, fluorescence imaging, single point, set 5 | NAD-dependent protein deacylase sirtuin-5, mitochondrial (Homo sapiens), Q9NXA8 | Purified SirT5, succinyl-peptide AMC, trypsin-coupled fluorescence | inhibition, % at 15 µM | hit rate 1.1% among 330,000 | AID 652115, 2013; in the data active = inhibition above about 15%
Target sequence (Q9NXA8 whole entry, looked up): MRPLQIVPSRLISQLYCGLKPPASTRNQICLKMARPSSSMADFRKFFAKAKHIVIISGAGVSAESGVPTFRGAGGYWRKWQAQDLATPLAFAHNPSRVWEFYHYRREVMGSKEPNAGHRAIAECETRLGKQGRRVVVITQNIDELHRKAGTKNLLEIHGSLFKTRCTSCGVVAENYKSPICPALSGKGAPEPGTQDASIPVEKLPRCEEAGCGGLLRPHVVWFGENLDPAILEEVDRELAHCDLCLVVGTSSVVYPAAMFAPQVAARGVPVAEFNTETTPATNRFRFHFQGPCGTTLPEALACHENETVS
Xi reactivation: activators of inactive X chromosome reactivation, primary screen, imaging, XiGFP fibroblasts, GFP high-content imaging, set 2; XiGFP mouse fibroblasts, % GFP-positive cells imaging, 3 d; cells co-treated with 5-aza-dC sensitizer; scaled so ellipticine positive control = 100%; activation, % at 7.58 µM; hit rate 0.055% among 360,000; AID 743238, 2013;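 active = mean normalized replicate activation at least 10% and every replicate at or above 10%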
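System: 68-5-11 XiGFP fibroblast line; Timing: 3 days compound exposure; Compound dosing: one concentration, pinned; Benchmarks: positive control ellipticine, 6 µM final; Buffer or medium: DMEM containing 5-aza-dC.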
FN deposition inh: inhibitors of fibronectin matrix deposition, primary screen, AH1F cells, Alexa488-fibronectin fluorescence, plate reader; AID 743247, 2014; AH1F fibroblasts, overnight; inhibition, % at 12.6 µM; hit rate 0.086% among 350,000;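 active = mean inhibition across replicates of 30% or more, regardless of how many single replicates reach that level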
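Assay system: AH1F fibroblasts / Quantity: 10000 cells per well / Medium: DMEM plus 2% serum, read in PBS / Reagent: labelled fibronectin 24 nM / Dosing: single dose, pinned / Times: 1 h cell attachment, overnight exposure to compound and label / Signal: fluorescence, ex 485 nm, em 525 nm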
ARNT TACC3 PPI: disruptors of ARNT/TACC3 protein interaction, primary screen, biochemical, AlphaScreen, single concentration; Transforming acidic coiled-coil-containing protein 3 (Homo sapiens), Q9Y6A5; AlphaScreen His-ARNT PAS-B/GST-TACC3 binding, luminescence; TACC3 fragment carries E629A point mutation; inhibition, % at 9.99 µM; hit rate 0.66% among 390,000;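 active = mean inhibition of replicates at least 50% and at least half of replicates each reaching 50%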
DENV2 CPE rescue: inhibitors of DENV2 cytopathic effect, primary screen, cell-based, plate reader, single concentration. DENV2-infected cells, cytopathic effect rescue. CPE inhibition, % at 9.99 µM. hit rate 1.7% among 350,000. AID 651640, 2012; in the data active = CPE inhibition above about 20%, passing the limit was not always enough; tested in BHK-21 cells
FGF22 binding: binders of human FGF22 protein, primary screen, FGF22 synaptogenesis inhibitor project, biophysical, thermal shift, single point. Fibroblast growth factor 22 (Homo sapiens), Q9HCT0. recombinant FGF22 thermal shift, SYPRO orange fluorescence; percent of sucrose octasulfate shift, DMSO zero. activity (Tm shift, normalised), % at 9.99 µM. hit rate 1.5% among 340,000;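 active = mean Tm shift, scaled 0 neutral to 100 positive control, at about 1.3% or above, every replicate too, limit read from the data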
Target sequence (Q9HCT0 whole entry, looked up): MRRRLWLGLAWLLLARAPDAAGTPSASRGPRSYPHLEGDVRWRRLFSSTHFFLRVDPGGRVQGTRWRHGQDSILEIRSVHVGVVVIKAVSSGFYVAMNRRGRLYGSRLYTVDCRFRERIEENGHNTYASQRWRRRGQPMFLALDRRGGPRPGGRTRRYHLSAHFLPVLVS
Large screens that a line does not name were inactive.

CN1CCC(=NNC(=O)COc2ccc(Cl)cc2)CC1	SIRT5 block 21
COCCNC(=S)Nc1cc(OC)c(OC)cc1C#N	ARNT TACC3 PPI 50
CC(C)C[C@@H](CO)NS(=O)(=O)c1c(F)cccc1F	DENV2 CPE rescue 49
C/C=C/c1ccc2c(c1)O[C@H](CN(C)C(=O)CN1CCOCC1)[C@@H](C)CN([C@@H](C)CO)S2(=O)=O	none (no result: FN deposition inh)
CCn1c(/C=C/c2ccccc2)nc2ccccc2c1=O	FGF22 binding 44 (no result: ARNT TACC3 PPI)
Cc1ccc(C(=O)c2c3ccc([N+](=O)[O-])cc3[n+]([O-])n2CCCN)cc1	DENV2 CPE rescue 21
O=C(Nc1ccccc1F)C(=Cc1sc(N2CCOCC2)nc1-c1ccccc1)C(=O)Nc1ccccc1F	FGF22 binding 44
O=C(Nc1cccc(F)c1)N1CCCCN2[C@H](CO)[C@@H](c3ccc(-c4ccncc4)cc3)[C@@H]2C1	none (no result: FN deposition inh)
O=[N+]([O-])c1cc(CN2CCN(c3cccc(C(F)(F)F)c3)CC2)c2cccnc2c1O	FGF22 binding 43 (no result: ARNT TACC3 PPI)
CC1=Nc2ccccc2/C1=C/c1c(N)n2c(S(=O)(=O)CC(C)C)nsc2nc1=O	FGF22 binding 44
COc1ccc2c3c(n(C)c2c1)[C@@H](CO)N(Cc1ccc(F)cc1)CC31CN(CC2CCOCC2)C1	DENV2 CPE rescue 99 (no result: SIRT5 block, FN deposition inh, ARNT TACC3 PPI, FGF22 binding)
C[C@@H]1CN([C@@H](C)CO)C(=O)Cc2cc(NC(=O)C3CC3)ccc2O[C@H]1CN(C)S(=O)(=O)c1ccc(Cl)cc1	DENV2 CPE rescue 70.0
C[C@@H]1CN([C@H](C)CO)C(=O)c2cc(N(C)C)ccc2O[C@H]1CN(C)Cc1ccc2c(c1)OCO2	none (no result: FGF22 binding)
Cc1noc(C)c1CSc1nc2sc(C)c(C)c2c(=O)n1C1CCCC1	SIRT5 block 35 (no result: Xi reactivation, DENV2 CPE rescue, FGF22 binding)
Cc1ccc(S(=O)(=O)Nc2ccc3c(c2)C(=O)N([C@H](C)CO)C[C@H](C)[C@H](CN(C)Cc2ccc(C(F)(F)F)cc2)OCCCC[C@@H](C)O3)cc1	DENV2 CPE rescue 26
COc1cc([N+](=O)[O-])cc(/C=N/NC(=O)c2ccc(C)nc2)c1O	ARNT TACC3 PPI 65 (no result: SIRT5 block, DENV2 CPE rescue, FGF22 binding)
O=C(C1=C[C@@H](c2ccc3c(c2)OCO3)C[C@@H](OCc2ccc(CO)cc2)O1)N1CCN(Cc2ccc3c(c2)OCO3)CC1	none (no result: Xi reactivation, FN deposition inh)
Cn1c(-c2ccc3c(c2)OCO3)cnc1NCc1ccccc1	none (no result: SIRT5 block, Xi reactivation, DENV2 CPE rescue, FGF22 binding)
COc1ccccc1NS(=O)(=O)c1ccc(C)c(C(=O)Nc2ccc(S(=O)(=O)Nc3onc(C)c3C)cc2)c1	none
COc1cc2c(c(OC)c1OC)CC(c1ccccc1)=C(c1ccccc1)CC2NC(=O)C(F)(F)F (stereo not given)	none (no result: ARNT TACC3 PPI)
C[C@H](CO)N1C[C@H](C)[C@@H](CN(C)S(=O)(=O)c2ccccc2)Oc2c(cccc2N(C)C)C1=O	SIRT5 block 25.0, DENV2 CPE rescue inconclusive
COc1ccc2c3c(n(C)c2c1)[C@H](CO)N(C(=O)CN1CCOCC1)CC31CCN(C(=O)Nc2cccc(F)c2)CC1	Xi reactivation inconclusive, DENV2 CPE rescue 33 (no result: ARNT TACC3 PPI)
COCC(=O)Nc1ccc2c(c1)OC[C@H](C)N(C(=O)Cc1cccnc1)C[C@@H](C)[C@H](OC)CN(C)C2=O	DENV2 CPE rescue 26 (no result: ARNT TACC3 PPI)
COc1cccc(/C=C2\SC(=S)N(CC(=O)N(C)C3CCS(=O)(=O)C3)C2=O)c1 (stereo not given)	none
COc1ccc2c3c(n(C)c2c1)[C@H](CO)N(C(=O)NC1CCCC1)CC31CN(C(C)=O)C1	none (no result: FN deposition inh, ARNT TACC3 PPI, FGF22 binding)
CSc1nsc2nc(=O)c(/C=C3\C=Nc4ccccc43)c(N)n12	FGF22 binding 1.5
Cc1noc(C)c1CSc1nc2sc3c(c2c(=O)n1C)CCCC3	none (no result: SIRT5 block, Xi reactivation, FN deposition inh, DENV2 CPE rescue, FGF22 binding)
Fc1ccc(NC(=S)NCCN2CCOCC2)c(F)c1F	FGF22 binding 43.1
O=c1oc(-c2ccccc2)cc2ccccc12	none (no result: SIRT5 block, Xi reactivation, FN deposition inh, ARNT TACC3 PPI)
Cc1ccc(SC[C@H](Cc2ccccc2)N2CC[C@@H](C)CCC2=O)cc1	DENV2 CPE rescue 94 (no result: SIRT5 block)
CC(C)(C)CNC(=O)c1cccc2c1C(=O)c1ccc(N3CCCC3)cc1S2(=O)=O	DENV2 CPE rescue 29 (no result: SIRT5 block)
CCNC(=O)OCc1cn(-c2ccccc2)nn1	FGF22 binding 43.6 (no result: DENV2 CPE rescue)
Cc1ccccc1-c1ccc2c(c1)O[C@H](CN(C)C(=O)Nc1ccc(F)cc1)[C@H](C)CN([C@@H](C)CO)S2(=O)=O	none (no result: SIRT5 block, FN deposition inh, ARNT TACC3 PPI, DENV2 CPE rescue, FGF22 binding)
C[C@@H]1CN([C@@H](C)CO)C(=O)c2cc(NC(=O)Cc3cn(C)c4ccccc34)ccc2O[C@H]1CN(C)C(=O)Nc1ccc2c(c1)OCO2	none (no result: FN deposition inh)
CC(=O)N1CC2(C1)[C@H](c1ccc(-c3ccc(F)cc3)cc1)[C@H](CO)N2CC1CC1	none (no result: ARNT TACC3 PPI)
Cc1n[nH]c(=S)n(NC(=O)/C=C/C(=O)Nn2c(=S)[nH]nc(C)c2=O)c1=O	ARNT TACC3 PPI 66 (no result: SIRT5 block)
COc1cc(/C=C2\C(=N)N3N=C(S(C)(=O)=O)SC3=NC2=O)ccc1OCCOc1ccccc1C	SIRT5 block 33
CCCC#Cc1ccc([C@H]2[C@@H](CO)N3CCCCN(Cc4cncnc4)C[C@@H]23)cc1	none (no result: FN deposition inh)
Cc1noc(C)c1S(=O)(=O)Nc1ccc2c(c1)C(=O)N([C@H](C)CO)C[C@H](C)[C@H](CN(C)Cc1ccc(C(=O)O)cc1)OCCCC[C@H](C)O2	none
COc1ccc(S(=O)(=O)CC(=O)Nc2ccccc2Cl)cc1	FGF22 binding 43
C[C@H](CO)N1C[C@H](C)[C@@H](CN(C)Cc2ccncc2)OCCCC[C@H](C)Oc2ccc(N(C)C)cc2C1=O	DENV2 CPE rescue 31 (no result: FN deposition inh)
Cn1cc(CN2CCC(C(=O)N3CCCC3)CC2)c(-c2ccccc2F)n1	FGF22 binding 43
O=C(C[C@H]1CC[C@@H]2[C@H](COC[C@@H](O)CN2C(=O)c2ccncc2)O1)NC1Cc2ccccc2C1	none
NNC(=O)Nc1cccc(C(F)(F)F)c1	SIRT5 block 41
COCC(=O)Nc1ccc(Br)c(C)c1	none (no result: FN deposition inh)
CO[C@@H]1CN(C)C(=O)c2cc(NS(=O)(=O)CC(F)(F)F)ccc2OC[C@H](C)N(CCC(F)(F)F)C[C@@H]1C	none
